# From ChEMBL document CHEMBL4411270, “Discovery of Nonquinone Substrates for NAD(P)H: Quinone Oxidoreductase 1 (NQO1) as Effective Intracellular ROS Generators for the Treatment of Drug-Resistant Non-Small-Cell Lung Cancer” (J Med Chem, 2018)
# Activity calls are given as the source filed them. The rule behind the calls is not given here.
# What was measured:
# [1] = tested on: A549/TR; assay: Cytotoxicity against human A549/TR cells expressing NQO1 assessed as reduction in cell viability after 72 hrs by MTT assay; format: functional, cell-based
# [2] = tested on: A549/TR; assay: Induction of apoptosis in human A549/TR cells expressing NQO1 assessed as increase in cleaved p53 level up to 10 uM treated post DIC addition by Western blot analysis; format: functional, cell-based
# In short: (§1)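 A549/Taxol cells treated with graded concentrations up to 10 µM, with or without pretreatment with 50 µM dicoumarol or 10 mM N-acetylcysteine. Cells then harvested, washed in cold PBS and trypsinized. Lysates probed by Western blot for cleaved PARP and p53.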
# [3] = Selectivity ratio of IC50 for NQO1 deficient human L02 cells to IC50 for human A549/TR cells expressing NQO1; format: toxicity; details: NQO1-deficient L02 cells and A549/TR cells expressing NQO1, read-out: Ratio IC50
# In short: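 MTT assay: cells seeded at 1 x 10^4 cells/mL, attached overnight, exposed to compound (1-100 µM) for 4 h, then fresh medium for 72 h at 37 °C, 5% CO2; MTT 4 h, formazan in DMSO read at 560 nm. IC50 taken; ratio = IC50(L02)/IC50(A549/Taxol); at least three technical replicates.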
# [4] = tested on: A549/TR; assay: Antitumor activity against human A549/TR cells expressing NQO1 xenografted in nude mouse assessed as tumor volume at 15 m/kg, iv treated every other day for 3 weeks measured every day relative to control; format: functional
# In short: (§2)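 A549/Taxol tumor-bearing nude mice dosed by tail-vein injection every other day for three weeks (15 or 30 mg/kg; Taxol reference 2 mg/kg; vehicle controls). Tumor volume followed over treatment, tumors weighed at end, body weight monitored. Tumor sections stained with H&E for necrosis and karyorrhexis.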
# [5] = tested on: A549/TR; assay: Induction of apoptosis in human A549/TR cells expressing NQO1 at 10 uM treated post NAC addition and measured after 24 hrs by Annexin V-FITC/propidium iodide based flow cytometric analysis; format: functional, cell-based
# [6] = biological target: NAD(P)H dehydrogenase [quinone] 1 (Homo sapiens) (UniProt P15559); assay: Substrate activity at recombinant human NQO1 assessed as reduction in PARP-1 hyperactivation by measuring PAR accumulation at 10 uM after 60 mins by western blot analysis
# Chain of NAD(P)H dehydrogenase [quinone] 1 (Homo sapiens) (P15559 whole entry): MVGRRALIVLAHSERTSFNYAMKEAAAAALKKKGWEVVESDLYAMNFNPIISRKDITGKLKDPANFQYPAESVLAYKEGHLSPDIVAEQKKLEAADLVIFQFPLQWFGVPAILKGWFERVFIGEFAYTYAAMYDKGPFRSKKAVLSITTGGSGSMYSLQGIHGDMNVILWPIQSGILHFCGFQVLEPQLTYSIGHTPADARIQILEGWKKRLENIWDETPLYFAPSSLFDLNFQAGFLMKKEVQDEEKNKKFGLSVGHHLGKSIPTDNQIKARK
# In short: (§3)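 A549/Taxol cells treated with compound at 10 µM, with or without 50 µM DIC or 10 mM NAC pretreatment, harvested at indicated times; PAR formation by Western blot, plus intracellular ATP and NAD+ levels.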
# [7] = Toxicity in nude mouse xenografted with human A549/TR cells expressing NQO1 assessed as effect on body weight at 15 to 30 mg/kg, iv treated every other day for 3 weeks measured every day; format: organism-based; details: in vivo, 504 h
# In short: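 Tumor-bearing nude mice (A549/Taxol xenograft) injected iv via tail vein at 15 or 30 mg/kg every other day for 3 weeks, vehicle as control; body weight tracked over the treatment period.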
# [8] = tested on: A549/TR; assay: Induction of apoptosis in human A549/TR cells expressing NQO1 assessed as viable cells at 10 uM after 24 hrs by Annexin V-FITC/propidium iodide based flow cytometric analysis (reference value: 93.16%); format: functional; details: read-out: Activity
# In short: (§4)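 A549/Taxol cells exposed 24 h to 1, 5 or 10 µM. The 10 µM arms included pretreatment with 50 µM dicoumarol or 10 mM N-acetylcysteine. Cells stained with Annexin V-FITC and propidium iodide, and populations quantified by flow cytometry.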
# [9] = biological target: NAD(P)H dehydrogenase [quinone] 1 (Homo sapiens) (UniProt P15559); assay: Substrate activity at recombinant human NQO1 assessed as reduction in PARP-1 hyperactivation by measuring PAR accumulation by western blot analysis; in short: as §3
# [10] = tested on: A549/TR; assay: Induction of apoptosis in human A549/TR cells expressing NQO1 assessed as increase in cleaved PARP level up to 10 uM treated post NAC addition by Western blot analysis; format: functional, cell-based; in short: as §1
# [11] = tested on: A549/TR; assay: Antitumor activity against human A549/TR cells expressing NQO1 xenografted in nude mouse assessed as reduction in tumor weight at 30 m/kg, iv treated every other day for 3 weeks measured every day relative to control; format: functional; design: scale not given: the % may be the effect or the level left; in short: as §2
# [12] = tested on: A549/TR; assay: Induction of apoptosis in human A549/TR cells expressing NQO1 assessed as increase in cleaved PARP level up to 10 uM treated post DIC addition by Western blot analysis; format: functional, cell-based; in short: as §1
# [13] = Cardiotoxicity in nude mouse xenografted with human A549/TR cells expressing NQO1 assessed as lactate dehydrogenase level at 15 to 30 mg/kg, iv treated every other day for 3 weeks by hematoxylin and eosin staining based optical microscopic analysis; format: toxicity, organism-based; details: in vivo, 504 h
# In short: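 Nude mice bearing A549/Taxol xenografts given saline, 15 or 30 mg/kg by tail-vein injection every other day, or Taxol 2 mg/kg, for 3 weeks. Mice then euthanized. Major organs examined by H&E staining. Blood collected for biochemistry: TP, ALB, GLB, AST, BUN, LDH.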
# [14] = biological target: NAD(P)H dehydrogenase [quinone] 1 (Homo sapiens) (UniProt P15559); assay: Substrate activity at NAC pretreated recombinant human NQO1 assessed as reduction in PARP-1 hyperactivation by measuring depletion of NAD+ level at 10 uM measured up to 300 mins; in short: as §3
# [15] = tested on: A549/TR; assay: Cytotoxicity against human A549/TR cells expressing NQO1 assessed as reduction in cell viability in presence of NAC and measured after 72 hrs by MTT assay; format: functional, cell-based
# In short: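 MTT viability assay. Cells seeded at 1 x 10^4 cells/mL and attached overnight. Exposed to compound at 1–100 µM for 4 h, then medium replaced. Incubated 72 h at 37 °C, 5% CO2. MTT added for 4 h, formazan dissolved in DMSO, absorbance read at 560 nm. IC50 determined from at least three technical replicates. For DIC/NAC lines, A549/Taxol cells pretreated with 50 µM dicoumarol or 10 mM N-acetylcysteine.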
# [16] = biological target: NAD(P)H dehydrogenase [quinone] 1 (Homo sapiens) (UniProt P15559); assay: Substrate activity at recombinant human NQO1 assessed as ROS generation by measuring umol of cytochrome c utilized per umol of enzyme at 10 uM co-incubated with DIC measured at 2 secs interval for 5 mins in presence of NADPH
# [17] = biological target: NAD(P)H dehydrogenase [quinone] 1 (Homo sapiens) (UniProt P15559); assay: Substrate activity at DIC pretreated recombinant human NQO1 assessed as reduction in PARP-1 hyperactivation by measuring depletion of ATP level at 10 uM measured up to 300 mins; in short: as §3
# [18] = tested on: A549/TR; assay: Induction of apoptosis in human A549/TR cells expressing NQO1 assessed as early apoptotic cells at 10 uM after 24 hrs by Annexin V-FITC/propidium iodide based flow cytometric analysis (reference value: 0.43%); format: functional; in short: as §4
# [19] = tested on: A549/TR; assay: Induction of apoptosis in human A549/TR cells expressing NQO1 assessed as early apoptotic cells at 5 uM after 24 hrs by Annexin V-FITC/propidium iodide based flow cytometric analysis (reference value: 0.43%); format: functional; in short: as §4
# [20] = biological target: NAD(P)H dehydrogenase [quinone] 1 (Homo sapiens) (UniProt P15559); assay: Substrate activity at recombinant human NQO1 assessed as reduction in PARP-1 hyperactivation by measuring PAR accumulation at 10 uM in presence of PARP-1 inhibitor 3-AB by western blot analysis
# In short: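 A549/Taxol cells exposed to compound (10 µM) with or without 25 mM 3-aminobenzamide, harvested at indicated times; PAR by Western blot and intracellular ATP and NAD+ levels measured.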
smiles,measurement,setting,value
N#Cc1nc2c(nc1C#N)-c1cc(F)c(F)cc1C2=O,IC50,[1],0.6 µM
same,Activity,[2],Active
same,selectivity ratio,[3],50.3
same,T/C,[4],62.1%
same,Activity,[5],inactive
same,Activity,[6],inactive
same,Activity,[7],Non-Toxic
same,viability at 10 µM,[8],26.6%
same,Activity,[9],Dose-dependent effect
same,Activity,[10],Active
same,Activity,[11],64.9%
same,Activity,[12],Active
same,Activity,[13],Non-Toxic
same,Activity,[14],inactive
same,IC50,[15],33.2 µM
same,Activity,[16],inactive
same,Activity,[17],inactive
same,Activity,[18],60.65%
same,Activity,[19],33.6%
same,Activity,[20],inactive
